Assay results reported in ChEMBL document CHEMBL4007505 (J Med Chem, 2017).
Values belong to the compound of their own block, whether it stands above or below them. Active and inactive are the calls of the source.

What was measured:
[1] = molecular target: T1, Sodium-dependent dopamine transporter (Homo sapiens, UniProt Q01959); assay: Enhancing of [3H]WIN35,428 binding to recombinant human DAT expressed in HEK293 cell membranes at 10 uM pre-incubated for 10 mins before radioligand addition and measured 90 mins after radioligand addition by micro beta scintillation counting analysis relative to control
[2] = molecular target: T1, Sodium-dependent dopamine transporter; assay: Inhibition of [3H]WIN35,428 binding to recombinant human DAT expressed in HEK293 cell membranes at 10 uM pre-incubated for 10 mins before radioligand addition and measured 90 mins after radioligand addition by micro beta scintillation counting analysis relative to control
Adenosine receptor A3 [3] = molecular target: T2, Adenosine receptor A3 (Homo sapiens, UniProt P0DMS8); assay: Displacement of [125I]N6-(4-amino-3-iodobenzyl)adenosine-5'-N-methyluronamide from human A3AR expressed in HEK293T cells pre-incubated for 10 mins before radioligand addition and measured 90 mins after radioligand addition by micro beta scintillation counting analysis relative to control; type: cell-based, HEK-293T
T2 sequence (P0DMS8 whole entry): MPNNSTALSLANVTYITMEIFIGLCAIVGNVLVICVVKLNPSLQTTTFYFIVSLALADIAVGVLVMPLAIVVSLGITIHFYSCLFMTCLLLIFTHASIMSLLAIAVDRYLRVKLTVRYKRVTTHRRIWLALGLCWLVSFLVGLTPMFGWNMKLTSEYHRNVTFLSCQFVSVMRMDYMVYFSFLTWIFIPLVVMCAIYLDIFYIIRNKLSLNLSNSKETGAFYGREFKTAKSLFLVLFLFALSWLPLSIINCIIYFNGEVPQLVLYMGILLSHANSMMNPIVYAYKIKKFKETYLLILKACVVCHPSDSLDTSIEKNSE

Adenosine receptor A3 [4] = molecular target: T3, Adenosine receptor A3 (Mus musculus, UniProt Q61618); assay: Displacement of [125I]N6-(4-amino-3-iodobenzyl)adenosine-5'-N-methyluronamide from mouse A3AR expressed in HEK293T cells pre-incubated for 10 mins before radioligand addition and measured 90 mins after radioligand addition by micro beta scintillation counting analysis relative to control; type: cell-based
T3 sequence (Q61618 whole entry): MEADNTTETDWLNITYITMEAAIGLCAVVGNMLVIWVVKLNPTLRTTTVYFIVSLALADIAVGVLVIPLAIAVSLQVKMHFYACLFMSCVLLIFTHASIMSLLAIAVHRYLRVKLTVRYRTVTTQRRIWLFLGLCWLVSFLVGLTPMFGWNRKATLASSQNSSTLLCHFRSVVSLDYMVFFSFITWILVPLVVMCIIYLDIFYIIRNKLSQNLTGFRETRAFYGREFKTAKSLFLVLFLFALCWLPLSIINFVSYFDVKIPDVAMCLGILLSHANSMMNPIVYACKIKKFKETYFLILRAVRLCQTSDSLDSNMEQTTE

[5] = molecular target: T4, Sodium-dependent noradrenaline transporter (Homo sapiens, UniProt P23975); assay: Inhibition of [3H]nisoxetine binding to recombinant human NET expressed in HEK293 cell membranes preincubated for 10 mins followed by radioligand addition measured after 90 mins by micro beta scintillation counting analysis
Mus musculus = assay: Antiallodynic activity in mouse chronic constriction injury model of neuropathic pain assessed as time duration of action for increasing in paw withdrawal threshold at 3 umol/kg, po administered on day 7 post injury; type: functional
[6] = molecular target: Alpha-2A adrenergic receptor (Homo sapiens, UniProt P08913); assay: Displacement of [3H]Rauwolscine from human adrenergic alpha2A receptor
[7] = molecular target: Alpha-2B adrenergic receptor (Homo sapiens, UniProt P18089); assay: Displacement of [3H]Rauwolscine from human adrenergic alpha2B receptor
[8] = molecular target: T5, Alpha-1A adrenergic receptor (Homo sapiens, UniProt P35348); assay: Displacement of [3H]Prazosin from human adrenergic alpha1A receptor
T5 sequence (P35348 whole entry): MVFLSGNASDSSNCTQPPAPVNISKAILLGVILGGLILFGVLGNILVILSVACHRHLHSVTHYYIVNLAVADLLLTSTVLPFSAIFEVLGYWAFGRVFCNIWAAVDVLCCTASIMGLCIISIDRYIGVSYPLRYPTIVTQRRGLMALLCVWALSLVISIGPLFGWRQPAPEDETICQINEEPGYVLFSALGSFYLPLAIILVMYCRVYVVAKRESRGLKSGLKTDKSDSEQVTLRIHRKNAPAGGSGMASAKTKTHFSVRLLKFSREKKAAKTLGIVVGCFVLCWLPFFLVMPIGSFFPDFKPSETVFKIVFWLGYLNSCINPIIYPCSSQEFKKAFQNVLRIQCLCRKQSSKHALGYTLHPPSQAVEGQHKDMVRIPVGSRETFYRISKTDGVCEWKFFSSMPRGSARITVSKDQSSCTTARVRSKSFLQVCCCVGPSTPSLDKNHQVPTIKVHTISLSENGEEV

[9] = molecular target: T6, Alpha-1B adrenergic receptor (Homo sapiens, UniProt P35368); assay: Displacement of [3H]Prazosin from human adrenergic alpha1B receptor
T6 sequence (P35368 whole entry): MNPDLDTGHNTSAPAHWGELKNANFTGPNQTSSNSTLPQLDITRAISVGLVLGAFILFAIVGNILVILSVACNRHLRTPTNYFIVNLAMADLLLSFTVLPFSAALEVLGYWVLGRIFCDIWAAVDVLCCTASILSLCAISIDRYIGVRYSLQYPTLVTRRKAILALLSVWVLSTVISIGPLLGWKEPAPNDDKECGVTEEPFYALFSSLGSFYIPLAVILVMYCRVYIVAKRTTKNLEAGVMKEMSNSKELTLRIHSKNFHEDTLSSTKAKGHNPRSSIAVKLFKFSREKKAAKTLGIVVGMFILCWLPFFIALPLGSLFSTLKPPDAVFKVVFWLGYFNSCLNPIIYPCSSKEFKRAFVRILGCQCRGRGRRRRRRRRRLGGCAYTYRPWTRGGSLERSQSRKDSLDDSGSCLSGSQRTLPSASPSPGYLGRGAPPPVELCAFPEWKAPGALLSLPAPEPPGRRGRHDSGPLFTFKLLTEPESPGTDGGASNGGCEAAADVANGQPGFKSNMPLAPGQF

[10] = molecular target: T7, Alpha-1D adrenergic receptor (Homo sapiens, UniProt P25100); assay: Displacement of [3H]Prazosin from human adrenergic alpha1D receptor
T7 sequence (P25100 whole entry): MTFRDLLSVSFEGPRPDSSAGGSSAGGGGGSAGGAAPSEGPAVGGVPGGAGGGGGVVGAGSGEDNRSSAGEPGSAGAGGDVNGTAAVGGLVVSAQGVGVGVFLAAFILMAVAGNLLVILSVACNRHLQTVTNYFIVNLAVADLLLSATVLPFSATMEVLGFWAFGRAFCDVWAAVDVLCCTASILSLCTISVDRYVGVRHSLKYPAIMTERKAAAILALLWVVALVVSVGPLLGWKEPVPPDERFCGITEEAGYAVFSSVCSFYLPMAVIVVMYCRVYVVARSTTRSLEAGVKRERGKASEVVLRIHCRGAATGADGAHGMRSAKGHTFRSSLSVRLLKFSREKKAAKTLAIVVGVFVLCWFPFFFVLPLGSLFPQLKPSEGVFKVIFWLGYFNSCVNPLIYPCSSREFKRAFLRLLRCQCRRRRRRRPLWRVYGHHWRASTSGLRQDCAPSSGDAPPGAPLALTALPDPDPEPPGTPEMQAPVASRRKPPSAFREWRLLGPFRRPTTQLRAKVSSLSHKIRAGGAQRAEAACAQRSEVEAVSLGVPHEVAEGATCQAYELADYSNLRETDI

[11] = molecular target: T8, Alpha-2C adrenergic receptor (Homo sapiens, UniProt P18825); assay: Displacement of [3H]Rauwolscine from human adrenergic alpha2C receptor
T8 sequence (P18825 whole entry): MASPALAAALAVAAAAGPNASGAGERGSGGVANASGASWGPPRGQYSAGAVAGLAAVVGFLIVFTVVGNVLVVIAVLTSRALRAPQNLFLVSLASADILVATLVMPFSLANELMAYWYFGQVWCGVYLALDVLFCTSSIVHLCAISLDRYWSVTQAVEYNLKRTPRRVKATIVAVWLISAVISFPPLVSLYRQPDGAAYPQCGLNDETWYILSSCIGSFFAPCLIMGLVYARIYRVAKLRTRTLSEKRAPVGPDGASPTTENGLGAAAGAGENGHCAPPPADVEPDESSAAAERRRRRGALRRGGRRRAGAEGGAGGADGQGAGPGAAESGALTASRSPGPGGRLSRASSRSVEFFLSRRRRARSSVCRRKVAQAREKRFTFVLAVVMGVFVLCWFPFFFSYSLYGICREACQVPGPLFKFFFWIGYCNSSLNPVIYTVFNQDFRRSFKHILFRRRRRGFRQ

[12] = molecular target: T1, Sodium-dependent dopamine transporter; assay: Enhancing of [3H]WIN35,428 binding to recombinant human DAT expressed in HEK293 cell membranes pre-incubated for 10 mins before radioligand addition and measured 90 mins after radioligand addition by micro beta scintillation counting analysis relative to control
[13] = molecular target: T1, Sodium-dependent dopamine transporter; assay: Enhancing of [125I]RTI-55 binding to recombinant human DAT expressed in HEK293 cell membranes preincubated for 10 mins followed by radioligand addition measured after 90 mins by micro beta scintillation counting analysis; design: concentration or dose not given beside the values
In short: (§1)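 Membranes of HEK-293 cells stably expressing hDAT, hNET or hSERT. […] Compound preincubated 10 min at room temperature, then [125I]23 (40-80 pM final) or [3H]26 (1-3 nM for DAT and NET, 10-13 nM for SERT) added. Incubated 90 min at room temperature in the dark, then filtered. EC50 or Ki; mean ± SEM.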

[14] = molecular target: T1, Sodium-dependent dopamine transporter; assay: Enhancing of [3H]mazindol binding to recombinant human DAT expressed in HEK293 cell membranes preincubated for 10 mins followed by radioligand addition measured after 90 mins by micro beta scintillation counting analysis; design: concentration or dose not given beside the values; in short: as §1
[15] = molecular target: T4, Sodium-dependent noradrenaline transporter; assay: Enhancing of [125I]RTI-55 binding to recombinant human NET expressed in HEK293 cell membranes preincubated for 10 mins followed by radioligand addition measured after 90 mins by micro beta scintillation counting analysis; design: concentration or dose not given beside the values
[16] = molecular target: T1, Sodium-dependent dopamine transporter; assay: Inhibition of recombinant human DAT expressed in HEK293 cell […] as reduction in [3H]-DA uptake incubated for 22 mins by micro beta scintillation counting analysis
[17] = molecular target: T4, Sodium-dependent noradrenaline transporter; assay: Enhancing of [3H]mazindol binding to recombinant human NET expressed in HEK293 cell membranes preincubated for 10 mins followed by radioligand addition measured after 90 mins by micro beta scintillation counting analysis
[18] = molecular target: T4, Sodium-dependent noradrenaline transporter; assay: Inhibition of recombinant human NET expressed in HEK293 […] assessed as reduction in [3H]-norepinephrine uptake incubated for 22 mins by micro beta scintillation counting analysis
[19] = molecular target: T9, Sodium-dependent serotonin transporter (Homo sapiens, UniProt P31645); assay: Enhancing of [125I]RTI-55 binding to recombinant human SERT expressed in HEK293 cell membranes preincubated for 10 mins followed by radioligand addition measured after 90 mins by micro beta scintillation counting analysis
[20] = molecular target: T9, Sodium-dependent serotonin transporter; assay: Enhancing of [3H]mazindol binding to recombinant human SERT expressed in HEK293 cell membranes preincubated for 10 mins followed by radioligand addition measured after 90 mins by micro beta scintillation counting analysis
[21] = molecular target: T9, Sodium-dependent serotonin transporter; assay: Inhibition of recombinant human SERT expressed in HEK293 cell […] as reduction in [3H]5-HT uptake incubated for 22 mins by micro beta scintillation counting analysis
Target sequence in this assay (P31645 whole entry): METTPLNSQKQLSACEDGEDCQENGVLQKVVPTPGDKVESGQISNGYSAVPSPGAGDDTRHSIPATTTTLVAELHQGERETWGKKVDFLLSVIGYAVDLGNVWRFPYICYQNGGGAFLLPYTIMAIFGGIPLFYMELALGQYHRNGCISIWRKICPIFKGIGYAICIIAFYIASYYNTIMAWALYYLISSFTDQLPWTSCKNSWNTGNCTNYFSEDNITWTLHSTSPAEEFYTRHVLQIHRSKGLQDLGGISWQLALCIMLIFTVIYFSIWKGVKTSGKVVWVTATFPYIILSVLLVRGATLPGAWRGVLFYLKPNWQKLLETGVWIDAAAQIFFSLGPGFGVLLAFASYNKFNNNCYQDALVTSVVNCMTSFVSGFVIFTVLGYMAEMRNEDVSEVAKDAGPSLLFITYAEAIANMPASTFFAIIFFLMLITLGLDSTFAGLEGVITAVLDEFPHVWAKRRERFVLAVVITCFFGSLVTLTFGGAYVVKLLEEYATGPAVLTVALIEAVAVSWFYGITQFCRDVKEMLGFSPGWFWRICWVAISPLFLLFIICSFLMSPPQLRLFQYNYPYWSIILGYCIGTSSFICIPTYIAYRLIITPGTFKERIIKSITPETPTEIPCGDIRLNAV

[22] = molecular target: Sodium-dependent dopamine transporter (Mus musculus) (UniProt Q61327); assay: (§2) Enhancing of [125I]RTI-55 binding to mouse DAT expressed in HEK293 cells preincubated for 10 mins followed by radioligand addition measured after 90 mins by micro beta scintillation counting analysis; type: cell-based
In short: (§3)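 Membranes preincubated 10 min at room temperature with compound in Krebs-HEPES buffer pH 7.4, then [125I]23 at fixed 45-50 pM for 90 min in the dark, filtered. […] EC50 and % control binding; mean ± SEM.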

[23] = molecular target: T10, Sodium-dependent dopamine transporter (Mus musculus, UniProt Q61327); assay: as §2; type: cell-based; in short: as §3
[24] = molecular target: T10, Sodium-dependent dopamine transporter; assay: Inhibition of mouse DAT expressed in HEK293 cells assessed as reduction in [3H]-DA uptake; type: cell-based

T1 sequence (Q01959 whole entry): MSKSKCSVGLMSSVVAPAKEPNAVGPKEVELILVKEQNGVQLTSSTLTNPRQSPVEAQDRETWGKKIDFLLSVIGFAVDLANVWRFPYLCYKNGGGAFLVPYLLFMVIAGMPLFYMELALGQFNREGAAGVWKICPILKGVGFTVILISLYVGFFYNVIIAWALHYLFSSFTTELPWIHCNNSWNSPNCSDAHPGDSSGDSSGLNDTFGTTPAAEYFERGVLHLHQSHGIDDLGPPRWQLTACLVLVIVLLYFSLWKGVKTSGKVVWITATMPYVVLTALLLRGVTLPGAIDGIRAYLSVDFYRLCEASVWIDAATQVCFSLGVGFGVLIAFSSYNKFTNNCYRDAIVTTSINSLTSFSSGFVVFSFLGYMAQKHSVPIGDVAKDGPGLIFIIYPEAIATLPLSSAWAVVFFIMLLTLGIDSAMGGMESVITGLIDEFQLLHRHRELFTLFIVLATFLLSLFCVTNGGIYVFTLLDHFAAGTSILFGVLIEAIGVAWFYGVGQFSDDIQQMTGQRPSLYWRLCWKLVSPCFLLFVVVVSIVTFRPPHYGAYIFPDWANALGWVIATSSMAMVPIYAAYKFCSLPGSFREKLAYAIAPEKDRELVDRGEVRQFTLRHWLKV
T4 sequence (P23975 whole entry): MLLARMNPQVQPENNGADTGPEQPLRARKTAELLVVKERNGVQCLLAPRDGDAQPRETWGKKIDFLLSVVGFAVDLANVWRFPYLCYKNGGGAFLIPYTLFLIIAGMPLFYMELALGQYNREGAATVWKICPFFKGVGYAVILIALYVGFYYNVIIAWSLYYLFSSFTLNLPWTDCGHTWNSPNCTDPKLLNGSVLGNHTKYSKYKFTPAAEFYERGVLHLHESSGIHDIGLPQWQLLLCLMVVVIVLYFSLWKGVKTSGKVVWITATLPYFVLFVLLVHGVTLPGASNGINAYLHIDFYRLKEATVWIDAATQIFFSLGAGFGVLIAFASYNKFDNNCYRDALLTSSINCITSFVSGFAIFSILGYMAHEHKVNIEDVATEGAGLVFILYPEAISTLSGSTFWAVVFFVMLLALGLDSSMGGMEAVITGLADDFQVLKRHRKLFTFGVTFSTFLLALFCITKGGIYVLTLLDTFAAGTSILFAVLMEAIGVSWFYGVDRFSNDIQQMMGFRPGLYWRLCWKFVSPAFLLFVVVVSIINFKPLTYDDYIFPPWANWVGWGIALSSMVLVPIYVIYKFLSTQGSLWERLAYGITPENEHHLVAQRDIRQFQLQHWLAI
Chain of Alpha-2A adrenergic receptor (P08913 whole entry): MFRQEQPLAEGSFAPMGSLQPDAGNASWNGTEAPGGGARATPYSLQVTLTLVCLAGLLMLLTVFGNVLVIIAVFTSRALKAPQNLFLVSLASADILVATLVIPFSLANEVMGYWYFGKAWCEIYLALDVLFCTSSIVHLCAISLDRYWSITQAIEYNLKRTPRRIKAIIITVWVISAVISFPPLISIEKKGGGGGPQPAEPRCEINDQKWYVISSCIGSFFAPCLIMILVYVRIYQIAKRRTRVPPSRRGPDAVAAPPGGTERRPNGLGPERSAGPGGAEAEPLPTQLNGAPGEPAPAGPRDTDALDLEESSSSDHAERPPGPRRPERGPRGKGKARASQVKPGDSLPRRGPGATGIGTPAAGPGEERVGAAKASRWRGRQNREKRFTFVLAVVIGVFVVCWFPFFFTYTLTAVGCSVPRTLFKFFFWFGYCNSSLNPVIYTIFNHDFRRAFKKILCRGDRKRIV
T10 sequence (Q61327 whole entry): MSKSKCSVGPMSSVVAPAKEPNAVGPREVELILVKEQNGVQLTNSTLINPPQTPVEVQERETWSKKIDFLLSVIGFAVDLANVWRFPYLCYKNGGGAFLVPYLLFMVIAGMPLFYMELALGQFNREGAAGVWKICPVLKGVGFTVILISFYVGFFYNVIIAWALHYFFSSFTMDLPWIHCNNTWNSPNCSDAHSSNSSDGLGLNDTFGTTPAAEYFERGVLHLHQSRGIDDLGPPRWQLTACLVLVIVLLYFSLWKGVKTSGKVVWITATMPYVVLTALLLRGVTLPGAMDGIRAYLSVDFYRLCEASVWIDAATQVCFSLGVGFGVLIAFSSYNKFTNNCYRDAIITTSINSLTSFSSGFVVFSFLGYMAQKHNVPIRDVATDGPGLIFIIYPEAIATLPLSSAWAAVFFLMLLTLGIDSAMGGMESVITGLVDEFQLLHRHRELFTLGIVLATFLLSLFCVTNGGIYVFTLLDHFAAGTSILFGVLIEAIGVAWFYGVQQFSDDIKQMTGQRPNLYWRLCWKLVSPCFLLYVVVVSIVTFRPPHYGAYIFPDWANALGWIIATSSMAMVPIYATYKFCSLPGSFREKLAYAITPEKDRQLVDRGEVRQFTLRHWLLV
Chain of Alpha-2B adrenergic receptor (P18089 whole entry): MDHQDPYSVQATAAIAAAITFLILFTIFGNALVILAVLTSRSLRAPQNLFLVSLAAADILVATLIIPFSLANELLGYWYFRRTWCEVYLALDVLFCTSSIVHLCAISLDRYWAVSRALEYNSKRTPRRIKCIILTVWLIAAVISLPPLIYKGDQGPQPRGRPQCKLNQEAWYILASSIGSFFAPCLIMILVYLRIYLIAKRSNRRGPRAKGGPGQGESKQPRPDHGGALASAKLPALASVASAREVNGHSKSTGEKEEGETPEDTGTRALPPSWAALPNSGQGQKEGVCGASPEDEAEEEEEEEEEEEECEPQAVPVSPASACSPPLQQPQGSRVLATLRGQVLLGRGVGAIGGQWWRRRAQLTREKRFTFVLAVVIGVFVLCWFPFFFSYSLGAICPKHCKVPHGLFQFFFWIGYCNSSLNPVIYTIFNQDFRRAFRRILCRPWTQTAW
Chain of Sodium-dependent dopamine transporter (Mus musculus) (Q61327 whole entry): as the sequence (Q61327 whole entry) above

Activity [1]: 84%
inhibition [2]: inactive
Ki (Adenosine receptor A3 [3]): 0.00625 µM
Ki (Adenosine receptor A3 [4]): 0.597 µM
Ki [5]: 3.1 µM
Ki [6]: 5 to 10 µM
Ki [7]: 5 to 10 µM
Ki [8]: > 10 µM
Ki [9]: > 10 µM
Ki [10]: > 10 µM
Ki [11]: > 10 µM
EC50 [12]: > 1 µM
Compound: CCCNc1nc(C#Cc2ccc(Cl)s2)nc2c1ncn2[C@@H]1O[C@H](C(=O)NC)[C@@H](O)[C@H]1O
Time (Mus musculus): >6 h

Activity [1]: 321%
inhibition [2]: inactive
Ki [6]: 5 to 10 µM
Ki [8]: > 10 µM
Ki [9]: > 10 µM
Ki [10]: > 10 µM
Ki [11]: > 10 µM
Compound: CNC(=O)[C@H]1O[C@@H](n2cnc3c(NC)nc(C#Cc4ccc(Cl)s4)nc32)[C@H](O)[C@@H]1O
Time (Mus musculus): >6 h

Compound: CNC(=O)[C@@]12C[C@@H]1[C@@H](n1cnc3c(NC)nc(C#Cc4ccc(Cl)s4)nc31)[C@H](O)[C@@H]2O
Activity [13]: 550%
EC50 ([13]; read-out: EC50): 0.0351 µM
Activity [14]: 403%
EC50 ([14]; read-out: EC50): 0.131 µM
Activity [15]: 386%
EC50 ([15]; read-out: EC50): 1.18 µM
IC50 [16]: 0.253 µM
Activity [17]: inactive
IC50 [18]: > 10 µM
Activity [19]: inactive
EC50 ([19]; read-out: EC50): > 10 µM
Activity [20]: inactive
EC50 [20]: > 10 µM
IC50 [21]: > 10 µM
Emax [22]: 1150%
EC50 [23]: 2.23 µM
IC50 [24]: 2.29 µM
